Screening results deposited in PubChem BioAssay by Broad Institute.
This is a sample that favours compounds with a hit; in the whole collection about 2.9% have one here.
DENV2 CPE rescue – DENV2-induced cell death inhibition; AID 651640; CPE inhibition, % at 9.99 µM; hit rate 1.7% among 350,000; DENV2-infected cells, cytopathic effect rescue, plate reader; in the data active = CPE inhibition above about 20%, passing the limit was not always enough; inconclusive = no clear call, values can overlap the other calls; tested in BHK-21 cells
SIRT5 block – blocks human SIRT5 desuccinylation of peptide; inhibition, % at 15 µM; Purified SirT5, succinyl-peptide AMC, trypsin-coupled fluorescence; Q9NXA8; AID 652115; hit rate 1.1% among 330,000; in the data active = inhibition above about 15%; inconclusive = no clear call, values can overlap the other calls
E-sel inducer – induces E-selectin expression in human endothelial cells; P16581; HUVEC E-selectin immunofluorescence imaging; normalized: neutral wells 0, TNF-alpha wells 100; activation, % at 7.58 µM; hit rate 0.37% among 260,000;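 active = mean E-selectin-positive cell signal at least 10% of the positive control, reached in at least 60% of replicates, without over 20% cell loss; inconclusive = no rule given, readout overlaps actives, possibly toxicity-flagged; inactive = the rest, including those meeting only one limit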
Target sequence (P16581 whole entry, looked up): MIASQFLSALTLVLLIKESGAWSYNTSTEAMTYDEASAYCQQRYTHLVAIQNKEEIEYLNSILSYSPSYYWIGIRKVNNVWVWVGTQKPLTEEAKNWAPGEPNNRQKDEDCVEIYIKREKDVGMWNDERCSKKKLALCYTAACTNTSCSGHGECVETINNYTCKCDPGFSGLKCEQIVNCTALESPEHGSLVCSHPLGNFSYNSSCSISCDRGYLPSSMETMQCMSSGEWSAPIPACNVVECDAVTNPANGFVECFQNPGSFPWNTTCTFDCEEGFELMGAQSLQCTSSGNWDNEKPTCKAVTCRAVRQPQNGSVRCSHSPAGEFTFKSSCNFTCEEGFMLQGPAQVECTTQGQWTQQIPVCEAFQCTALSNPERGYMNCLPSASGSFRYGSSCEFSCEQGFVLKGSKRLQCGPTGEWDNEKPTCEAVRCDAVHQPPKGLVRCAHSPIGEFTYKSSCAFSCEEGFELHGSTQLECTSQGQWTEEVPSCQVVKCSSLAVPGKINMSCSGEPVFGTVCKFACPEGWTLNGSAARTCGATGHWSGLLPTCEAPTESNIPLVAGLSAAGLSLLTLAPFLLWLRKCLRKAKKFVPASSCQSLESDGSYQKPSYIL
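Assay system: HUVEC, human umbilical vein endothelial cells / Amount: 3,000 HUVEC/well / Controls: TNF-alpha positive control, DMSO neutral control / Compound dosing: single concentration / Medium: EGM-2 over gelatin coat / Evaluation: percent E-selectin-positive cells / Signal: immunofluorescence imaging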
Hits are given with their value; 0 = inactive; ? = inconclusive; - = not tested or not shown; ! = not confirmed by another sample.

SMILES | DENV2 CPE rescue | SIRT5 block | E-sel inducer
CC1Cc2ccccc2N1CC(=O)NC(=O)NC1CCCCC1 (configuration not stated) | 0 | 0 | -
CO[C@@H]1CN(C)C(=O)c2ccc(NC(=O)NC(C)C)cc2OC[C@@H](C)NC[C@@H]1C | 0 | 0 | 0
COc1ccc(CC(=O)N2CCN(c3ccc(F)cc3)CC2)cc1 | ? | 0 | 0
O=C(CCc1nc2ccccc2c(=O)[nH]1)N1CCCc2ccccc21 | 53 | 0 | 0
C[C@@H]1CN([C@@H](C)CO)C(=O)c2cc(NS(=O)(=O)c3ccccc3)ccc2O[C@@H](C)CCCCO[C@@H]1CN(C)C(=O)Nc1ccc(C(F)(F)F)cc1 | 0 | 0 | 0
C[C@@H]1CN([C@H](C)CO)C(=O)c2cc(-c3ccc(C#N)cc3)cnc2O[C@H]1CN(C)C(=O)c1cccnc1 | 0 | 0 | 0
CCOc1ccc(/C=N/NC(=O)c2ccc(F)cc2)cc1CN1CC2CC(C1)c1cccc(=O)n1C2 (configuration not stated) | 20 | - | -
CO[C@@H]1CN(C)C(=O)c2ccc(NC(=O)c3cc(C)on3)cc2OC[C@H](C)N(C)C[C@H]1C | 0 | 0 | 0
C[C@H](CO)N1C[C@H](C)[C@H](CN(C)C(=O)NC2CCCCC2)Oc2c(NC(=O)NC3CCCCC3)cccc2C1=O | 0 | 0 | 0
O=C(C1CCOCC1)N1C[C@H]2[C@@H](c3ccccc31)[C@H](CO)N2Cc1ccc(Cl)cc1 | 0 | 0 | 0
CCCC#Cc1ccc([C@H]2[C@@H](CO)N3CCCCN(Cc4ccncc4)C[C@H]23)cc1 | 0 | 0 | 0
C[C@@H]1CN([C@@H](C)CO)C(=O)CCCn2nncc2CO[C@H]1CN(C)C(=O)C1CCCCC1 | ? | 28.8! | 0
Nc1nc(SCC(=O)c2ccc(Cl)cc2)c2ncn(C3OC(CO)C(O)C3O)c2n1 (configuration not stated) | 0 | 0 | 0
COc1ccc2c3c(n(C)c2c1)[C@H](CO)N(Cc1cc(F)ccc1F)CC31CCN(C(=O)C2CC2)CC1 | 0 | 0 | 0
CC(C)=CCC[C@](C)(O)C1CC[C@]2(C)C1C(O)CC1[C@@]3(C)CCC(O)C(C)(C)C3C(O[C@@H]3OC(CO)C(O)C(O)C3O[C@@H]3OC(C)C(O)C(O)C3O)C[C@]12C (some centres not stated) | 0 | 0 | 0
COc1ccc(S(=O)(=O)Nc2ccc3c(c2)C(=O)N([C@H](C)CO)C[C@H](C)[C@@H](CN(C)S(C)(=O)=O)OCCCC[C@H](C)O3)cc1 | 0 | 0 | 0
CN(CC(=O)N1CCCCCC1)S(=O)(=O)c1ccccc1 | 0 | 0 | -
COc1ccc(S(=O)(=O)N(C)C[C@@H]2OCCCC[C@H](C)Oc3ccc(NC(=O)Cc4ccccc4)cc3C(=O)N([C@H](C)CO)C[C@H]2C)cc1 | 0 | 0 | 0
C[C@@H]1CN([C@@H](C)CO)C(=O)CCCn2cc(nn2)CO[C@@H]1CN(C)Cc1cccc(C(=O)O)c1 | 30 | 0 | 0
COc1ccccc1S(=O)(=O)N[C@@H]1C=C[C@@H](CC(=O)NCc2cccc(F)c2)O[C@@H]1CO | 0 | 0 | 0
Cc1ccccc1-n1cnnc1SCC(=O)Nc1cccnc1Cl | - | 0 | 0
COc1ccc2oc3cc(Cl)ccc3c(=O)c2c1 | 0 | 0 | 0
CC1CCCN(S(=O)(=O)c2cccc3nonc23)C1 (configuration not stated) | 0 | 0 | 0
COc1ccc(NC(=O)N(C)C[C@H]2Oc3c(NC(=O)NC4CCCCC4)cccc3C(=O)N([C@H](C)CO)C[C@@H]2C)cc1 | 0 | 0 | 0
C[C@H](CO)N1C[C@H](C)[C@@H](CN(C)Cc2ccccc2)OCCCC[C@H](C)Oc2ccc(NC(=O)c3ccccc3)cc2C1=O | 0 | - | -
SMILES | DENV2 CPE rescue | SIRT5 block | E-sel inducer
CCC(CC)NC(=O)Nc1ccc(F)c(Cl)c1 | 0 | 0 | 27.2
CCCCCCCSc1nnc(-c2ccccc2N)c(=O)[nH]1 | 0 | 0 | -
Cc1cc(Cl)ccc1OCCCC(=O)Nc1cc(S(=O)(=O)N2CCOCC2)ccc1N1CCOCC1 | 0 | 0 | 0
C/C(=N\NC(=O)c1ccc(CN2CCOCC2)cc1)c1ccc(NC(=O)c2ccccc2)cc1 | 0 | 0 | 0
Cc1nnc(C)n1/N=C/c1ccc(C(=O)O)cc1 | - | 0 | -
O=C(NCc1cccnc1)c1ccc(Cn2c(=S)[nH]c3ccc(Br)cc3c2=O)cc1 | 0 | 16 | 0
Cc1cc(Br)cn2c(Cc3cccc(Cl)c3)c(-c3cccc(Cl)c3)nc12 | 0 | 0 | 0
COc1ccc(S(=O)(=O)Nc2ccc3c(c2)C(=O)N([C@H](C)CO)C[C@@H](C)[C@H](CN(C)S(=O)(=O)c2ccccc2)OCCCC[C@@H](C)O3)cc1 | 0 | 19.3 | 0
CCNC(=O)[C@@H]1[C@@H](CO)[C@@H]2Cn3c(ccc(-c4ccccc4)c3=O)[C@@H]2N1Cc1cc(F)ccc1F | 0 | 0 | 0
O=S(=O)(c1cccs1)N1CCCCN2[C@H](CO)[C@H](c3ccc(Br)cc3)[C@H]2C1 | 38 | 0 | 0
OC[C@@H]1[C@@H](c2ccc(C#CC3(O)CCCC3)cc2)[C@H]2CN(Cc3cncnc3)CCCCN12 | - | - | 0
Cc1ccc(NC(=S)NCc2ccco2)c(C)c1 | 0 | 80.2 | 0
Cc1ccc(C)c(NCC(=O)NNC(=S)Nc2ccccc2)c1 | 0 | 18.3 | 0
CC1Cn2c(nnc2-c2ccccc2O)S1 (configuration not stated) | 0 | - | 0
O=C(Oc1c(CN2CCOCC2)cc(Cl)c2cccnc12)c1ccccc1Br | 41 | 0 | -
Cc1ccc(NC(=O)Nc2ccc(F)c(Cl)c2)cc1 | 0 | 0 | 0
CCCCc1ccc(NC(=O)Nc2cccnc2)cc1 | 0 | 0 | 0
C[C@H](CO)N1C[C@H](C)[C@@H](CN(C)C)Oc2ccc(NC(=O)Nc3ccc(F)cc3)cc2C1=O | 75.3 | 0 | 0
C[C@@H]1CN([C@@H](C)CO)C(=O)Cc2cc(NC(=O)Nc3cccc4ccccc34)ccc2O[C@H]1CN(C)C(=O)NC1CCCCC1 | 25 | 0 | 0
COc1ccc(OC)c(S(=O)(=O)NCCOC23CC4CC(CC(C4)C2)C3)c1 | 0 | 0 | -
COc1cccc2oc3cc(C#CC4(O)CCCCC4)ccc3c(=O)c12 | 0 | - | 0
CCC(=O)Nc1ccc2c(c1)C(=O)N(C)C[C@H](OC)[C@@H](C)CN(C(=O)c1ccccn1)[C@H](C)CO2 | - | 0 | 0
Cc1noc(C)c1NC(=O)Nc1ccc2c(c1)C(=O)N([C@H](C)CO)C[C@@H](C)[C@@H](CN(C)S(=O)(=O)c1cn(C)cn1)OCCCC[C@H](C)O2 | 0 | 0 | 0
COc1ccc(Nc2c3c(nc4ccc(C)cc24)CCC3)cc1 | 0 | 25.2 | 0
C[C@@H]1CCCCO[C@@H](CN(C)S(=O)(=O)c2cccs2)[C@H](C)CN([C@H](C)CO)C(=O)c2cc(NC(=O)Nc3ccc(F)cc3)ccc2O1 | 0 | 17 | 0
SMILES | DENV2 CPE rescue | SIRT5 block | E-sel inducer
C[C@@H]1CN([C@H](C)CO)C(=O)c2cc(NC(=O)c3ccccc3)ccc2O[C@@H](C)CCCCO[C@H]1CN(C)C(=O)Nc1ccc(F)cc1 | 0 | 0 | 0
O=C(Nc1cccnc1)c1ccccc1-c1ccccc1 | 0 | 0 | 0
CCCC(=O)Nc1ccc2c(c1)C(=O)N(C)C[C@H](OC)[C@H](C)CN(CCC(F)(F)F)[C@@H](C)CO2 | 22.5 | 0 | 0
CCOc1ccc(NC(=O)CN2C(=O)S/C(=C/c3cccn3C)C2=O)cc1 | 0 | 112 | -
CC(C)(C)N1CC23C=CC(C[C@@H]2C1=O)O3 (some centres not stated) | 0 | - | 0
Nc1nc(=O)n(C2CCCO2)cc1Br (configuration not stated) | 0 | 0 | 0
CN(C)C(=O)C[C@H]1CC[C@H](NC(=O)c2ccc(F)cc2)[C@@H](CO)O1 | 0 | 0 | 0
O=C(Cn1cnc(S(=O)(=O)N2CCCC2)c1)Nc1cccc(Br)c1 | 0 | 18.9 | -
